Source: ChEMBL document CHEMBL4387794, “Constituents of the Edible Leaves of Melicope pteleifolia with Potential Analgesic Activity” (J Nat Prod, 2019)
Activity calls are given as the source filed them. The calls are words filed in the database; no cut-off is given here.

How the values were obtained:
HaCaT [1] = test: Antipyretic activity in human HaCaT cells assessed as inhibition of TNFalpha-induced PGE2 production at 50 uM pre-incubated for 2 hrs before TNFalpha stimulation for 24 hrs by ELISA; format: functional, cell-based
Outline: (§1)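 HaCaT keratinocytes, seeded at 1.5 × 10^5 cells/well and grown overnight, then serum-starved 12 h. Pretreated with compounds for 2 h, then stimulated 24 h with 20 ng/mL TNF-α; unstimulated cells as negative control. Supernatant PGE2 quantified by ELISA, absorbance 450 nm. Means ± SD of three independent experiments.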

HaCaT [2] = test: Cytotoxicity in human HaCaT cells assessed as reduction in cell viability at 50 uM incubated for 2 4 hrs by MTT assay; format: cell-based
Outline: (§2)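 MTT viability in HaCaT cells seeded at 10^4 cells/well. After 12 h, compounds added in serum-free medium for 24 h, then MTT 4 h. Formazan dissolved in DMSO, absorbance read at 550 nm. Triplicate wells, experiments repeated at least three times.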

HaCaT [3] = test: Cytotoxicity in human HaCaT cells assessed as reduction in cell viability at 100 uM incubated for 2 4 hrs by MTT assay; format: cell-based; outline: as §2
HaCaT [4] = test: Antipyretic activity in human HaCaT cells assessed as inhibition of TNFalpha-induced PGE2 production at 100 uM pre-incubated for 2 hrs before TNFalpha stimulation for 24 hrs by ELISA; format: functional, cell-based; outline: as §1
Mus musculus = test: Antipyretic activity in ICR mouse assessed as suppression of LPS-induced febrile response measured at 10 mg/kg, po administered 30 mins before LPS injection and measured up to 6 hrs post LPS injection; format: functional, organism-based
Outline: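 Male 8-week-old ICR mice, 5 per group, reverse 12 h light/dark cycle. Compound suspended in 0.5% carboxymethyl cellulose, given orally 30 min before i.p. LPS (0.5 mg/kg in pyrogen-free PBS). Baseline rectal Tb from six readings over 2 h, then Tb followed to 6 h post-LPS. Each hour compared to LPS group, Student t-test, p < 0.05.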

[5] = 50 uM, in the assay text read “at 50 uM” for “at 100 uM”

SMILES	inhibition (HaCaT [1])	Activity (HaCaT [2])	Activity (HaCaT [3])	inhibition (HaCaT [4]; [5])	inhibition (HaCaT [4]; 100 uM)	Activity (Mus musculus)
COc1cc(/C=C/C(=O)OC[C@H]2O[C@@H](c3c(O)c(C(C)=O)c(O)c([C@@H]4O[C@H](COC(=O)/C=C/c5ccc(O)cc5)[C@@H](O)[C@H](O)[C@H]4O)c3O)[C@H](O)[C@@H](O)[C@@H]2O)ccc1O	Active	Non-Toxic	Toxic	Active		
CC(=O)c1c(O)c([C@@H]2O[C@H](CO)[C@@H](O)[C@H](O)[C@H]2O)c(O)c2c1O[C@@]1(C2)O[C@H](CO)[C@H](O)[C@@H]1O	Active		Non-Toxic		Active	
CC(=O)c1c(O)c([C@@H]2O[C@H](CO)[C@@H](O)[C@H](O)[C@H]2O)c(O)c2c1O[C@@]1(C2)O[C@@H](CO)[C@H](O)[C@H]1O	Active		Non-Toxic		Active	
CC(=O)c1c(O)c([C@@H]2O[C@H](CO)[C@@H](O)[C@H](O)[C@H]2O)c(O)c2c1O[C@]1(C2)O[C@H](CO)[C@@H](O)[C@H]1O	Active		Non-Toxic		Active	
CC(=O)c1c(O)c([C@@H]2O[C@H](CO)[C@@H](O)[C@H](O)[C@H]2O)c(O)c([C@@H]2O[C@H](COC(=O)[C@H]3[C@H](C(=O)OC[C@H]4O[C@@H](c5c(O)c(C(C)=O)c(O)c([C@@H]6O[C@H](CO)[C@@H](O)[C@H](O)[C@H]6O)c5O)[C@H](O)[C@@H](O)[C@@H]4O)[C@@H](c4ccc(O)cc4)[C@@H]3c3ccc(O)cc3)[C@@H](O)[C@H](O)[C@H]2O)c1O	Active		Non-Toxic		Active	
CC(=O)c1c(O)c([C@@H]2O[C@H](CO)[C@@H](O)[C@H](O)[C@H]2O)c(O)c([C@@H]2O[C@H](CO)[C@@H](O)[C@H](O)[C@H]2O)c1O	Active		Non-Toxic		Active	Active
CC(=O)Oc1ccccc1C(=O)O					Active	
CC(=O)c1c(O)c([C@@H]2O[C@H](CO)[C@@H](O)[C@H](O)[C@H]2O)c(O)c2c1O[C@@]1(C2)O[C@H](CO)[C@@H](O)[C@@H]1O	Active		Non-Toxic		Active	
COc1cc(/C=C/C(=O)OC[C@H]2O[C@@H](c3c(O)c(C(C)=O)c(O)c([C@@H]4O[C@H](CO)[C@@H](O)[C@H](O)[C@H]4O)c3O)[C@H](O)[C@@H](O)[C@@H]2O)ccc1O	Active		Non-Toxic		Active	
CC(=O)c1c(O)c([C@@H]2O[C@H](CO)[C@@H](O)[C@H](O)[C@H]2O)c(O)c([C@@H]2O[C@H](COC(=O)c3ccccc3)[C@@H](O)[C@H](O)[C@H]2O)c1O	Active		Non-Toxic		Active	
CC(=O)c1c(O)c([C@@H]2O[C@H](CO)[C@@H](O)[C@H](O)[C@H]2O)c(O)c2c1O[C@]1(C2)O[C@H](CO)[C@@H](O)[C@@H]1O	Active		Non-Toxic		Active	
COc1cc(/C=C/C(=O)OC[C@H]2O[C@@H](c3c(O)c(C(C)=O)c(O)c([C@@H]4O[C@H](COC(=O)/C=C/c5ccc(O)c(OC)c5)[C@@H](O)[C@H](O)[C@H]4O)c3O)[C@H](O)[C@@H](O)[C@@H]2O)ccc1O	Active	Non-Toxic	Toxic	Active		
CC(=O)c1c(O)c([C@@H]2O[C@H](COC(=O)/C=C/c3ccc(O)cc3)[C@@H](O)[C@H](O)[C@H]2O)c(O)c([C@@H]2O[C@H](COC(=O)/C=C/c3ccc(O)cc3)[C@@H](O)[C@H](O)[C@H]2O)c1O	Active		Non-Toxic		Active	
CC(=O)c1c(O)c([C@@H]2O[C@H](CO)[C@@H](O)[C@H](O)[C@H]2O)c(O)c([C@@H]2O[C@H](COC(=O)/C=C/c3ccc(O)cc3)[C@@H](O)[C@H](O)[C@H]2O)c1O	Active		Non-Toxic		Active	
